# From PubChem
# An excerpt weighted towards active compounds, which were near 2.1% of everything screened.
# CRFR2-BP antag: antagonists of CRF-BP/CRF-R2 complex, primary screen, cell-based, HEK293, calcium dye fluorescence, uHTS | inhibition, % at 11.8 µM | 350,000 compounds, 0.59% hits | AID 588475, 2011 | CRF-induced calcium fluorescence;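 active means inhibition of the ligand-induced calcium signal above about 50% at the single tested concentration, limit read from the data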
# Cardio protect: cardioprotection against H2O2-induced cell death, primary screen, uHTS, H9c2 cells, ATPLite luminescence | H9c2 cardiomyocytes, H2O2 injury protection, 2 h | 360,000 compounds, 0.63% hits | protection from H2O2 cell death, % at 20 µM | AID 588492, 2011;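 active means compounds giving at least 50% protection of heart cells from peroxide-induced death in the single-dose screen, raw or plate-pattern-corrected value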;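 further: 0% = DMSO wells with peroxide and 100% = DMSO wells without peroxide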
# MIN6 prolif: inducers of MIN6 beta-cell proliferation, primary screen, ATP luminescence, uHTS; 330,000 compounds, 0.29% hits; MIN6 cells proliferation, ATPlite luminescence, 48 h; cells starved in 0.2% serum; 100% = growth in 10% serum; proliferation, % at 10 µM; AID 2380, 2010;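 active means compounds whose signal lies at least 3.5 SD above the mean of all wells on their plate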;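 further: 0% = DMSO-treated cells in low-serum medium and 100% = 10% serum control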
# UCH37 inh: inhibitors of human UCH37 deubiquitinase, primary screen, biochemical, Ub-AMC cleavage, fluorescence; purified proteasome/UCH37; AID 588478, 2011; inhibition, % (concentration not given with the values); Ubiquitin carboxyl-terminal hydrolase isozyme L5 (Homo sapiens), Q9Y5K5; 330,000 compounds, 0.33% hits;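 active means mean inhibition over replicate wells above about 20%, limit read from the data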;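 further: 0% = compound-free wells with enzyme and 100% = wells lacking proteasome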
# Target sequence (Q9Y5K5 whole entry, looked up): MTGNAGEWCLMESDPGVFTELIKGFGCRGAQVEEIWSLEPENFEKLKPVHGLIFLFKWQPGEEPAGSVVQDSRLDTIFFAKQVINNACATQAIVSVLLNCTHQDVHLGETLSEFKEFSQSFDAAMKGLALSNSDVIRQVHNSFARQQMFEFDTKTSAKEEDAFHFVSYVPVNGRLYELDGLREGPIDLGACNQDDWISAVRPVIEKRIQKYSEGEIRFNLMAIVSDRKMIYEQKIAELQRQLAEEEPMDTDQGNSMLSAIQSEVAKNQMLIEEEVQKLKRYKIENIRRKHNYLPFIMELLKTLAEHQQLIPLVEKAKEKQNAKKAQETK
#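 System: Proteasome-associated human UCH37 deubiquitinase; Input: 0.15 nM proteasome in added enzyme buffer; Also added: Ub-AMC substrate from 1 µM stock; Incubation: 30 min compound-proteasome preincubation then 25 min substrate reaction, room temperature; Detection: fluorescence, ex 355 nm, em 460 nm; Read-out: % inhibition of Ub-AMC cleavage fluorescence; Benchmarks: no-proteasome and no-compound wells.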
# iPSC survival up: enhancers of single-cell hiPSC survival, primary screen, ATPlite luminescence | 100% = ROCK inhibitor wells, 0% = DMSO | survival enhancement, % at 20 µM | 360,000 compounds, 0.044% hits | AID 602274, 2012; in the data active means survival enhancement above about 18%;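 further: cells exposed to compounds for 16 hours before the ATP read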
# CRFBP-R2 agonist: agonists of CRF-BP/CRF-R2 complex, primary screen, cell-based, HEK293, calcium dye fluorescence, uHTS | calcium dye fluorescence (FLIPR); percent of saturating CRF peptide response | AID 588473, 2011 | 350,000 compounds, 0.46% hits | CRF-binding protein / CRF receptor 2 complex (human) | activation, % at 13.2 µM;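 active means activation of at least 50%, plus an integration ratio under a set limit after plate pattern correction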;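 further: plate controls were neutral control wells without compound for no effect and CRF at EC100 for full effect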
# UCH37 confirm: retest of human UCH37 deubiquitinase inhibitors, confirmation, biochemical, Ub-AMC cleavage rate, fluorescence. inhibition, % at 20 µM. 480 compounds, 27% hits. Proteasome-bound UCH37. shares compounds with UCH37 inh;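 active means average inhibition over replicates above about 50%, so the earlier screening hit is confirmed, limit read from the data; inactive means the rest, counted as false positives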;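 further: based on cleavage rate fitted by regression over a 30 min kinetic read; 0% = proteasome plus Ub-AMC and 100% = Ub-AMC without proteasome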
# Active calls of the source: *; · = not tested or not shown.
SMILES,CRFR2-BP antag,Cardio protect,MIN6 prolif,UCH37 inh,iPSC survival up,CRFBP-R2 agonist,UCH37 confirm
CC(=NNC(=O)c1nnn(-c2nonc2N)c1-c1ccccc1)c1ccc2c(c1)OCO2,·,·,·,-99.3,·,·,·
O=C(O)CC1S/C(=N/N=C/C=C/c2ccccc2)NC1=O (stereo not drawn),18.7,-0.2,-3.2,25.5*,0.7,-1.2,20.5
CCOC(=O)C(C)C(C)=NNc1ccc([N+](=O)[O-])cc1[N+](=O)[O-] (stereo not drawn),·,·,·,7.7,·,·,·
NC(=S)n1[nH]c(-c2ccccc2)c(N=Nc2ccccc2C(=O)N2CCOCC2)c1=O,18.7,-1.1,1.8,53.7*,-0.5,-1.8,5.6
O=[N+]([O-])c1ccc(N=Nc2ccc(O)cc2O)cc1,26.4,18.5,-6.0,25.4*,-1.9,6.8,45.8
Cc1c(NC(=O)NC(=O)c2ccc(F)cc2)c(=O)n(-c2ccccc2)n1C,-2.9,-6.2,-4.5,2.8,-1.4,-0.7,·
O=C1Cc2ccccc2C(=O)N1Cc1cccc(Cl)c1,6.1,-7.4,·,33.8*,1.7,-1.5,16.7
Cc1nn(-c2ccccc2)c(C)c1C=NNC(=O)CSc1nnc(SCc2cccc3ccccc23)s1,·,·,·,6.6,·,·,·
CCOC(=O)c1c2c(n(C)c1C)C(=O)C(=O)c1ccc(Br)cc1-2,12.4,-7.5,-5.9,55.7*,-2.8,-4.3,69.7*
O=C(O)c1ccc(S(=O)(=O)/N=C2\C=C(Nc3ccccc3F)C(=O)c3ccccc32)cc1,2.7,-19.3,-3.7,93.3*,-0.6,-0.3,98.6*
O=C(O)c1cccc(CN2C(=O)S/C(=C/c3ccccc3[N+](=O)[O-])C2=O)c1,4.9,-6.1,-2.3,79.7*,-0.1,0.5,34.9
O=C(O)c1cc(-c2ccc(/C=C3/SC(=S)N(Cc4ccccc4)C3=O)o2)ccc1Cl,-235.0,-6.1,·,44.9*,1.7,208.9*,60.4*
O=C(C[n+]1ccc(C=NO)cc1)NCc1ccccc1,·,·,·,3.7,·,·,·
CCN(CC)CCCNC1=C(Cl)C(=O)c2ccccc2C1=O,13.3,-21.1,-5.8,27.1*,-0.7,-1.9,39.3
COC(=O)C1=C(NC(=O)c2ccccc2C)CCS1,1.7,17.2,0.9,-1.7,-0.6,5.5,·
COc1ccccc1/C=C/C=NNC(=O)c1cc(-c2ccco2)[nH]n1,·,·,·,-1.3,·,·,·
O=c1[nH]c(=S)[nH]c2c1C(c1ccc(Br)cc1)c1c([nH]c(=S)[nH]c1=O)O2,12.5,2.2,·,26.9*,0.1,-1.0,38.3
CCCN=CC1=C(O)CC(c2ccccc2)CC1=O (stereo not drawn),-4.1,-2.1,0.6,1.0,0.4,0.6,·
CCC(=NNC(=O)CCC(=O)Nc1ccccc1OC)c1ccccc1,·,·,·,0.7,·,·,·
Cc1cc(C)c(Nc2cc(S(=O)(=O)O)c(N)c3c2C(=O)c2ccccc2C3=O)c(C)c1,52.7*,-6.7,·,34.0*,-0.4,13.4,92.7*
CC(=O)N1C(=O)/C(=C2\SC(=S)N(c3c(C)n(C)n(-c4ccccc4)c3=O)C2=O)c2ccccc21,27.2,16.7,·,25.2*,0.6,-0.6,45.3
COc1ccc(-c2nc3c4ccccc4[nH]c(=O)n3n2)cc1,-21.0,28.9,-4.0,-5.0,0.1,0.3,·
N#Cc1c(C(F)(F)F)cc(-c2ccc(Cl)c(Cl)c2)nc1SCCN1CCOCC1,-133.9,-5.7,-1.6,-4.8,2.5,15.8,·
O=C(c1cccs1)N1CCN(S(=O)(=O)N2CCOCC2)CC1,14.6,12.3,-1.4,35.8*,0.3,-2.8,24.4
CCc1ccc(C(C)=NNC(=O)c2ccc(-n3cnnn3)cc2)cc1,·,·,·,5.6,·,·,·
SMILES,CRFR2-BP antag,Cardio protect,MIN6 prolif,UCH37 inh,iPSC survival up,CRFBP-R2 agonist,UCH37 confirm
Cc1ccc(C(=O)ON=Cc2ccc(N3CCCCC3)c([N+](=O)[O-])c2)cc1,·,·,·,40.4*,·,·,-2.2
Cc1cccc(C)c1OCC(=O)N1CC2(C)CC1CC(C)(C)C2 (stereo not drawn),7.0,-12.5,-0.6,-0.4,-2.1,-1.7,·
COc1ccccc1C(=O)Nc1cccc(C(=O)c2ccccc2)c1,6.6,5.7,0.1,-3.1,3.6,0.8,·
CCOC(=O)N1CCN(C2=C(NS(=O)(=O)c3ccc(NC(C)=O)cc3)C(=O)c3ccccc3C2=O)CC1,4.8,8.5,-3.5,29.6*,-0.4,-0.6,14.9
COc1ccc(/C=C2\CC/C(=C\c3ccc(OC)c(OC)c3)C2=O)cc1OC,26.8,-7.5,-3.9,0.8,-2.1,4.0,·
O=S(=O)(Nc1cc(Sc2ncn[nH]2)c(O)c2ccccc12)c1ccccc1,-65.3,-16.4,-5.2,38.0*,-1.3,4.8,69.5*
CCOC(=O)/C(C#N)=C\C=C1C=CN(C)C=C1,-19.1,-15.6,0.5,·,-2.5,46.2,32.8
O=C(O)c1cccc(NC2=C(Cl)C(=O)c3ccccc3C2=O)c1,27.0,-16.3,·,46.0*,-1.5,-0.8,24.5
O=C(Nc1ccccc1)Nc1cccc2ccccc12,16.5,-3.5,-1.6,-0.6,-0.6,-3.6,·
O=C(O)CCCN1C(=O)/C(=C\c2ccc(-c3nc4ccccc4s3)o2)SC1=S,-118.5,-1.6,-1.8,39.2*,2.5,109.0*,44.4
CCOC(=O)/C(=C/C=C1\Sc2ccccc2N1CC)C(C)=O,-233.2,-9.8,-5.0,30.2*,-3.0,237.5*,31.8
COc1ccc(C(=O)NC(=S)NNC(=O)c2ccco2)cc1,-0.8,19.2,0.0,8.6,-0.3,0.5,·
CNC(=O)OCc1cccc(COC(=O)NC)n1,3.2,-2.0,-2.4,35.1*,10.2,3.1,21.0
NC(=O)CSc1nnc(-c2ccc(S(=O)(=O)N3CCCCC3)cc2)n1-c1ccccc1,-62.6,4.8,-2.2,2.6,0.4,36.9,·
Cc1ccc(-c2ccc(C=NNC(=O)C3C(=O)NCC3c3ccccc3)o2)cc1Cl (stereo not drawn),·,·,·,-2.9,·,·,·
CCOc1ccc(/C=C2/SC(=S)N(C(C(=O)O)c3ccccc3)C2=O)cc1OCC (stereo not drawn),38.7,-8.4,·,51.1*,1.1,10.0,12.1
CCc1ccc(S(=O)(=O)Nc2ccc(O)c3c(=O)cc(-c4ccccc4Cl)oc23)cc1,-9.2,3.3,-8.1,2.3,-2.8,2.5,·
O=C(NCc1ccc(F)cc1)c1cccc2c1C(=O)c1ccc(N3CCC(N4CCCCC4)CC3)cc1S2(=O)=O,-35.9,-4.5,·,·,-4.4,17.4,·
COc1ccc(NC(=O)CSc2nnc(NC(C)=O)s2)c([N+](=O)[O-])c1,-6.0,14.2,-0.6,2.5,-1.6,-0.4,·
COc1cccc(C=NNC(=O)c2[nH]c(C)c(C(=O)NN=Cc3cccc(OC)c3O)c2C)c1O,·,·,·,-19.4,·,·,·
